We go through eight compounds from ChEMBL document CHEMBL2157894, “Antileishmanial bis-arylimidamides: DB766 analogs modified in the linker region and bis-arylimidamide structure-activity relationships” (Bioorg Med Chem Lett, 2012).

Data set [1] is described as follows: Selectivity index, ratio of IC50 for mouse J774 cells to IC50 for Leishmania donovani. The data set is classed as toxicity, cell-based. The note with it: J774 cells versus Leishmania donovani, read-out: Ratio IC50. In outline:
(§1)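 SI calculated as IC50 against J774 macrophages divided by IC50 against intracellular Leishmania, each IC50 from mean of at least three determinations.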

In data set [2] the test system is Leishmania donovani. The data set is described as follows: Antileishmanial activity against amastigote form of Leishmania donovani LV82 expressing beta-lactamase infected in CD1 mouse macrophages after 72 hrs by nitrocefin-based spectrophotometric analysis. The data set is classed as functional, organism-based. The note with it: LV82, 72 h. In outline: (§2)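 Intracellular amastigotes in macrophages; absorbance read-out with uninfected and infected control wells; IC50 from dose–response curves; mean ± SD of at least three determinations, each run in triplicate.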

The test system of data set [3] is Mus musculus. The data set is described as follows: Toxicity in BALB/c mouse assessed as tremors at 30 mg/kg/day, ip measured from day 2 to 3. The data set is classed as organism-based. Further details: route intraperitoneal. The note with it: in vivo.
Data set [4] relates to Leishmania amazonensis. As to the kind of experiment: Antileishmanial activity against amastigote form of Leishmania amazonensis expressing beta-lactamase infected in CD1 mouse macrophages after 72 hrs by nitrocefin-based spectrophotometric analysis. It is filed as functional, organism-based. In outline:
as §2

The subject of data set [5] is J774. As to the kind of experiment: Cytotoxicity against mouse J774 cells. It is filed as cell-based. In outline: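 J774 macrophages exposed to compounds; IC50 reported in nM as mean ± SD of at least three determinations.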
Data set [6] in a line: Selectivity index, ratio of IC50 for mouse J774 cells to IC50 for Leishmania amazonensis. The note with it: J774 cells versus Leishmania amazonensis, read-out: Ratio IC50. It is filed as toxicity, cell-based. The gist of the method:
as §1

Data set [7] concerns Mus musculus. As to the kind of experiment: Toxicity in BALB/c mouse assessed as hyperactivity at 30 mg/kg/day, ip measured from day 2 to 3. The data set is classed as organism-based. Also on record: route intraperitoneal. The note with it: in vivo.
Data set [8] has as its system Mus musculus. The data set is described as follows: Gastrointestinal toxicity in BALB/c mouse assessed as black and swollen stomach at 30 mg/kg, ip measured within 24 hrs by necroscopic analysis. The data set is classed as organism-based. The note with it: in vivo. Also on record: dose 30 mg/kg, route intraperitoneal.
Data set [9] concerns Mus musculus. The data set is described as follows: Gastrointestinal toxicity in BALB/c mouse assessed as black and swollen intestine at 30 mg/kg, ip measured within 24 hrs by necroscopic analysis. The data set is classed as organism-based. Also on record: dose 30 mg/kg, route intraperitoneal. As to conditions: in vivo.
Data set [10] has as its system Mus musculus. As to the kind of experiment: Gastrointestinal toxicity in BALB/c mouse assessed as black and swollen colon at 30 mg/kg, ip measured within 24 hrs by necroscopic analysis. The data set is classed as organism-based. The note with it: in vivo. Further details: dose 30 mg/kg, route intraperitoneal.
Data set [11] concerns Mus musculus. The data set is described as follows: Toxicity in BALB/c mouse assessed as mortality at 30 mg/kg, ip measured within 24 hrs. It is filed as organism-based. Further details: dose 30 mg/kg, route intraperitoneal. As to conditions: in vivo.
Data set [12] deals with Leishmania donovani. As to the kind of experiment: Antileishmanial activity against promastigote form of Leishmania donovani LV82 infected in BALB/c mouse assessed as reduction in liver parasitemia at 10 mg/kg/day, po administered for 5 days relative to untreated control. It is filed as functional. Also on record: scale not given: the % may be the effect or the level left. The gist of the method: (§3)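 Female BALB/c mice infected with L. donovani; treated daily for five days starting one week post infection, test agent ip in water, miltefosine orally at 10 mg/kg/day; liver parasitemia counted microscopically two weeks post infection; % reduction versus infected untreated controls; groups of four, mean ± SD; P<0.05 versus untreated.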

For data set [13], the system named is Leishmania donovani. As to the kind of experiment: Antileishmanial activity against promastigote form of Leishmania donovani LV82 infected in BALB/c mouse assessed as reduction in liver parasitemia at 30 mg/kg/day, ip administered for 5 days starting 1 week post-infection measured after 2 weeks relative to untreated control. Also on record: scale not given: the % may be the effect or the level left. As to conditions: route intraperitoneal. It is filed as functional. In outline: as §3

Data set [14] has as its system Mus musculus. As to the kind of experiment: Toxicity in BALB/c mouse assessed as adverse effects at 30 mg/kg/day, ip administered for 5 days. It is filed as organism-based. Also on record: route intraperitoneal. As to conditions: in vivo, 120 h.

As a reminder, the IC50 is the concentration at which inhibition is half-maximal.

`CC(C)Oc1cc(NC(=N)c2ccccn2)ccc1-c1ccc(-c2ccc(NC(=N)c3ccccn3)cc2F)o1.CS(=O)(=O)O`: the selectivity ratio in [1] stood at 180; in data set [6] it was 142. Besides, the IC50 in data set [2] worked out at 0.15 µM; in data set [4] it was 0.19 µM; in data set [5], 27 µM. Moreover, the Activity result in [3] and in [7] was “Toxic” each time.

In the case of `CS(=O)(=O)O.Cc1cc(NC(=N)c2ccccn2)ccc1-c1ccc(-c2ccc(NC(=N)c3ccccn3)cc2OC(C)C)o1`, the selectivity ratio in [1] stood at 619; in [6], 265. Further, the IC50 was 0.021 µM in [2], 0.049 µM in data set [4] and 13 µM in data set [5]. The Activity result in data set [3] and in [7] was “Toxic” in each case.

Turning to `CC(C)Oc1cc(NC(=N)c2ccccn2)ccc1-c1ccc(-c2ccc(NC(=N)c3ccccn3)cc2)o1.CS(=O)(=O)O`, the Activity result in data set [8], in data set [9], in data set [10] and in data set [11] was “Toxic” each time. Besides, the selectivity ratio in data set [1] came out at 2080; in data set [6] it was 115. For the same compound, the IC50 in data set [2] came to 0.0053 µM; in [4], 0.093 µM; in data set [5], 11 µM.

As to `CCCCCCCCCCCCCCCCOP(=O)([O-])OCC[N+](C)(C)C` [MILTEFOSINE], the Activity in [12] amounted to 96%.

As to `COc1cc(NC(=N)c2ccccn2)ccc1-c1ccc(-c2ccc(NC(=N)c3ccccn3)cc2OC(C)C)o1.CS(=O)(=O)O`, the values for the selectivity ratio in data set [1] and in data set [6] were 2000 and 127, respectively. Also, the IC50 in data set [2] was found to be 0.007 µM; in data set [4] it was 0.11 µM; in data set [5], 14 µM. The Activity result in [3] and in [7] was “Toxic” throughout.

Turning to `CC(C)Oc1cc(-c2ccc(-c3ccc(NC(=N)c4ccccn4)c(OC(C)C)c3)o2)ccc1NC(=N)c1ccccn1.CS(=O)(=O)O`, the selectivity ratio in [1] came to 385. The results for the IC50 in data set [2], in data set [4] and in [5] were 0.026 µM, 0.29 µM and 10 µM, respectively. Moreover, the Activity is 32% in data set [13] and “Non-toxic” in [14].

On to `COc1cc([C@@H]2c3cc4c(cc3[C@H](O)[C@H]3COC(=O)[C@H]23)OCO4)cc(OC)c1OC` [PODOFILOX], for which, in data set [5], the IC50 was 0.018 µM.

The compound `C[C@@H]1[C@H](O)[C@@H](C)/C=C/C=C/C=C/C=C/C=C/C=C/C=C/[C@H](O[C@@H]2O[C@H](C)[C@@H](O)[C@H](N)[C@@H]2O)C[C@@H]2O[C@](O)(C[C@@H](O)C[C@@H](O)[C@H](O)CC[C@@H](O)C[C@@H](O)CC(=O)O[C@H]1C)C[C@H](O)[C@H]2C(=O)O` [AMPHOTERICIN B] showed an IC50 in data set [2] of 0.045 µM.
